Published values pooled from the literature.
pEC50, pIC50: −log10 of the molar value.
Effect on: cell growth or viability

Structure (SMILES)	cell line	method	tested at	time	setting	endpoint	value
Cn1cc2cc(C(F)(F)c3nnc4ccc(-c5cnn(C6CC6)c5)nn34)c(F)cc2n1	KATO III	CCK-8	–	72 h	–	pIC50	< 6.00
N.N.[Cl][Pt][Cl]	MDA-MB-468	MTT	–	48 h	–	pIC50	5.30
N.N.[Cl][Pt][Cl]	MDA-MB-468	MTT	–	48 h	dark	pIC50	5.16
O=C(CCCCCCNC(=O)c1cnc(N(c2ccccc2)c2ccccc2)nc1)NO	MV4-11	ATP luminescence	–	72 h	–	pEC50	6.15
N.N.[Cl][Pt][Cl]	HBL1	ATP luminescence	–	72 h	–	pIC50	5.88
COc1c(C)c2c(c(O)c1C/C=C(\C)CCC(=O)O)C(=O)OC2	MDA-MB-468	–	–	–	–	pIC50	6.38
CN(C)c1ccc(C(=O)NCCCCCCC(=O)NO)cc1	HBL1	ATP luminescence	0.1 µM	5 days	–	viability	125%
N.N.[Cl][Pt][Cl]	BEAS-2B	MTT	–	24 h	–	pIC50	3.99
